# Measured values: ChEMBL document CHEMBL4033712, “Synthesis and biological evaluation of new C-12(α/β)-(N-) sulfamoyl-phenylamino-14-deoxy-andrographolide derivatives as potent anti-cancer agents” (Bioorg Med Chem Lett, 2017)
# Tests used:
# Type in all cases: functional
# K562 = assay: Growth inhibition of human K562 cells incubated for 48 hrs by sulforhodamine B assay; details: K562, 48 h; for CC50: read-out: LC50 (the source's name)
# Outline: (§1)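 NCI-60 five-dose screen at 0.01, 0.1, 1, 10 and 100 µM, 48 h incubation, sulforhodamine B end point. GI50 (50% decrease in net growth), TGI (total growth inhibition) and LC50 (net 50% loss of initial cells) taken from log concentration versus % growth inhibition curves.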
# M14 = assay: Growth inhibition of human M14 cells incubated for 48 hrs by sulforhodamine B assay; details: M14, 48 h; for CC50: read-out: LC50 (the source's name); outline: as §1
# MCF7 = assay: Growth inhibition of human MCF7 cells incubated for 48 hrs by sulforhodamine B assay; details: MCF7, 48 h; outline: as §1
# SF-539 [1] = assay: Growth inhibition of human SF539 cells incubated for 48 hrs by sulforhodamine B assay; details: SF-539, 48 h; for CC50: read-out: LC50 (the source's name)
# Outline: (§2)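 NCI 60 human tumour cell line panel, five-dose study at 0.01, 0.1, 1, 10 and 100 µM, 48 h incubation. Sulforhodamine B protein-binding dye end point. GI50 (50% decrease in net cell growth), TGI (total growth inhibition) and LC50 (net 50% loss of initial cells) read from log concentration versus % growth inhibition curves.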
# KM12 = assay: Growth inhibition of human KM12 cells incubated for 48 hrs by sulforhodamine B assay; details: KM12, 48 h; for CC50: read-out: LC50 (the source's name); outline: as §1
# PC-3 = assay: Growth inhibition of human PC3 cells incubated for 48 hrs by sulforhodamine B assay; details: PC-3, 48 h; for CC50: read-out: LC50 (the source's name); outline: as §1
# SK-MEL-5 = assay: Growth inhibition of human SK-MEL-5 cells incubated for 48 hrs by sulforhodamine B assay; details: SK-MEL-5, 48 h; for CC50: read-out: LC50 (the source's name); outline: as §2
# SF-539 [2] = assay: Anticancer activity against human SF539 cells assessed as cell growth at 10 uM after 48 hrs by sulforhodamine B assay relative to control; details: SF-539, 48 h, read-out: Activity
# Outline: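 Single-dose NCI-60 panel screen: compound added at 10 µM and the culture incubated 48 h. The end point was read by protein staining with sulforhodamine B. The value is percent growth of treated cells relative to untreated control cells, reported as a mean graph across the panel.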
# DU-145 = assay: Growth inhibition of human DU145 cells incubated for 48 hrs by sulforhodamine B assay; details: DU-145, 48 h; for CC50: read-out: LC50 (the source's name); outline: as §1
# T47D = assay: Growth inhibition of human T47D cells incubated for 48 hrs by sulforhodamine B assay; details: for CC50: read-out: LC50 (the source's name); outline: as §2
# MDA-MB-231 = assay: Growth inhibition of human MDA-MB-231 cells incubated for 48 hrs by sulforhodamine B assay; details: MDA-MB-231, 48 h; outline: as §1
# RPMI-8226 = assay: Growth inhibition of human RPMI8226 cells incubated for 48 hrs by sulforhodamine B assay; details: RPMI-8226, 48 h; for CC50: read-out: LC50 (the source's name); outline: as §2
# SK-MEL-2 = assay: Growth inhibition of human SK-MEL-2 cells incubated for 48 hrs by sulforhodamine B assay; details: SK-MEL-2, 48 h; for CC50: read-out: LC50 (the source's name); outline: as §2
# EKVX = assay: Growth inhibition of human EKVX cells incubated for 48 hrs by sulforhodamine B assay; details: for CC50: read-out: LC50 (the source's name); outline: as §1
# SW-620 = assay: Growth inhibition of human SW620 cells incubated for 48 hrs by sulforhodamine B assay; details: SW-620, 48 h; for CC50: read-out: LC50 (the source's name); outline: as §2
# CAKI-1 = assay: Growth inhibition of human Caki1 cells incubated for 48 hrs by sulforhodamine B assay; details: CAKI-1, 48 h; for CC50: read-out: LC50 (the source's name); outline: as §1
# HCC 2998 = assay: Growth inhibition of human HCC2998 cells incubated for 48 hrs by sulforhodamine B assay; details: HCC 2998, 48 h; for CC50: read-out: LC50 (the source's name); outline: as §1
# CCRF-CEM = assay: Growth inhibition of human CCRF-CEM cells incubated for 48 hrs by sulforhodamine B assay; details: for CC50: read-out: LC50 (the source's name); outline: as §1
# HCT-116 = assay: Growth inhibition of human HCT116 cells incubated for 48 hrs by sulforhodamine B assay; details: HCT-116, 48 h; for CC50: read-out: LC50 (the source's name); outline: as §1
# HCT-15 = assay: Growth inhibition of human HCT15 cells incubated for 48 hrs by sulforhodamine B assay; details: HCT-15, 48 h; for CC50: read-out: LC50 (the source's name); outline: as §1
# ACHN = assay: Growth inhibition of human ACHN cells incubated for 48 hrs by sulforhodamine B assay; details: for CC50: read-out: LC50 (the source's name); outline: as §1
# HL-60(TB) = assay: Growth inhibition of human HL-60(TB) cells incubated for 48 hrs by sulforhodamine B assay; details: HL-60, 48 h; for CC50: read-out: LC50 (the source's name)
# Outline: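 NCI-60 five-dose screen at 0.01, 0.1, 1, 10 and 100 µM for 48 h, sulforhodamine B read-out. GI50 taken from log concentration versus % growth inhibition curves as the concentration giving 50% decrease in net cell growth.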
# BT-549 = assay: Growth inhibition of human BT549 cells incubated for 48 hrs by sulforhodamine B assay; details: BT-549, 48 h; for CC50: read-out: LC50 (the source's name); outline: as §1
# A498 = assay: Growth inhibition of human A498 cells incubated for 48 hrs by sulforhodamine B assay; details: A498, 48 h; outline: as §1
# UACC-62 = assay: Growth inhibition of human UACC62 cells incubated for 48 hrs by sulforhodamine B assay; details: UACC-62, 48 h; for CC50: read-out: LC50 (the source's name); outline: as §2
# RXF 393 = assay: Growth inhibition of human RXF393 cells incubated for 48 hrs by sulforhodamine B assay; details: RXF 393, 48 h; for CC50: read-out: LC50 (the source's name); outline: as §2
# SNB-19 = assay: Growth inhibition of human SNB19 cells incubated for 48 hrs by sulforhodamine B assay; details: SNB-19, 48 h; for CC50: read-out: LC50 (the source's name); outline: as §2
compound,measurement,setting,value
C=C1CC[C@@H]2[C@](C)(COC(C)=O)[C@H](OC(C)=O)CC[C@@]2(C)[C@H]1CC(Nc1ccc(S(=O)(=O)Nc2nccs2)cc1)C1=CCOC1=O (some centres not stated),GI50,K562,3.6 µM
same,TGI,K562,29 µM
same,CC50,K562,> 100 µM
same,GI50,M14,2.83 µM
same,TGI,M14,10.5 µM
same,CC50,M14,42.2 µM
same,GI50,MCF7,2.59 µM
same,TGI,MCF7,13.6 µM
same,CC50,MCF7; read-out: LC50 (the source's name),> 100 µM
same,GI50,SF-539 [1],2.35 µM
same,TGI,SF-539 [1],6.31 µM
same,CC50,SF-539 [1],23.5 µM
same,GI50,KM12,7.57 µM
same,TGI,KM12,21.7 µM
same,CC50,KM12,53.3 µM
same,GI50,PC-3,7.74 µM
same,TGI,PC-3,21.5 µM
same,CC50,PC-3,52.2 µM
same,GI50,SK-MEL-5,4.79 µM
same,TGI,SK-MEL-5,17.1 µM
same,CC50,SK-MEL-5,41.3 µM
same,growth at 10 µM,SF-539 [2],-67.1%
same,GI50,DU-145,4.47 µM
same,TGI,DU-145,15.8 µM
same,CC50,DU-145,39.8 µM
same,GI50,T47D,3.39 µM
same,TGI,T47D,20.8 µM
same,CC50,T47D,> 100 µM
same,GI50,MDA-MB-231,3.3 µM
same,LC50 (concentration giving net 50% loss of initial cells),MDA-MB-231,37.6 µM
same,TGI,MDA-MB-231,8.25 µM
same,GI50,RPMI-8226,2.49 µM
same,TGI,RPMI-8226,7.62 µM
same,CC50,RPMI-8226,> 100 µM
same,GI50,SK-MEL-2,10.6 µM
same,TGI,SK-MEL-2,24.3 µM
same,CC50,SK-MEL-2,56.1 µM
same,GI50,EKVX,14 µM
same,TGI,EKVX,27 µM
same,CC50,EKVX,52 µM
same,GI50,SW-620,1.85 µM
same,TGI,SW-620,3.98 µM
same,CC50,SW-620,8.55 µM
same,GI50,CAKI-1,3.8 µM
same,TGI,CAKI-1,14.2 µM
same,CC50,CAKI-1,37.7 µM
same,GI50,HCC 2998,7.78 µM
same,TGI,HCC 2998,21.3 µM
same,CC50,HCC 2998,50.3 µM
same,GI50,CCRF-CEM,2.28 µM
same,TGI,CCRF-CEM,6.76 µM
same,CC50,CCRF-CEM,> 100 µM
same,GI50,HCT-116,1.75 µM
same,TGI,HCT-116,3.75 µM
same,CC50,HCT-116,8 µM
same,GI50,HCT-15,1.73 µM
same,TGI,HCT-15,4.12 µM
same,CC50,HCT-15,9.84 µM
same,GI50,ACHN,5.99 µM
same,TGI,ACHN,18.9 µM
same,CC50,ACHN,45 µM
same,GI50,HL-60(TB),3.01 µM
same,TGI,HL-60(TB),13.3 µM
same,CC50,HL-60(TB),> 100 µM
same,GI50,BT-549,2.43 µM
same,TGI,BT-549,6.5 µM
same,CC50,BT-549,23.1 µM
same,GI50,A498,18.2 µM
same,LC50 (concentration giving net 50% loss of initial cells),A498,58.5 µM
same,TGI,A498,32.6 µM
same,GI50,UACC-62,1.76 µM
same,TGI,UACC-62,4.42 µM
same,CC50,UACC-62,13.5 µM
same,GI50,RXF 393,2.36 µM
same,TGI,RXF 393,4.74 µM
same,CC50,RXF 393,9.53 µM
same,GI50,SNB-19,4.36 µM
same,TGI,SNB-19,16.1 µM
same,CC50,SNB-19,46 µM
C=C1CC[C@@H]2[C@](C)(COC(C)=O)[C@H](OC(C)=O)CC[C@@]2(C)[C@H]1CC(Nc1ccc(S(=O)(=O)Nc2cc(C)on2)cc1)C1=CCOC1=O (some centres not stated),GI50,K562,1.57 µM
same,TGI,K562,8.42 µM
same,CC50,K562,> 100 µM
same,GI50,M14,1.69 µM
same,TGI,M14,4.17 µM
same,CC50,M14,10.8 µM
same,GI50,MCF7,0.59 µM
same,TGI,MCF7,2.76 µM
same,GI50,SF-539 [1],1.59 µM
same,TGI,SF-539 [1],3.06 µM
same,CC50,SF-539 [1],5.89 µM
same,GI50,KM12,1.83 µM
same,TGI,KM12,3.69 µM
same,CC50,KM12,7.42 µM
same,GI50,PC-3,1.98 µM
same,TGI,PC-3,4.31 µM
same,CC50,PC-3,9.4 µM
same,GI50,SK-MEL-5,2.11 µM
same,TGI,SK-MEL-5,4.65 µM
same,CC50,SK-MEL-5,11.7 µM
same,growth at 10 µM,SF-539 [2],6.3%
same,GI50,DU-145,2.43 µM
same,TGI,DU-145,6.53 µM
same,CC50,DU-145,23 µM
same,GI50,T47D,2.8 µM
same,TGI,T47D,7.37 µM
same,CC50,T47D,> 100 µM
same,GI50,MDA-MB-231,2.22 µM
same,LC50 (concentration giving net 50% loss of initial cells),MDA-MB-231,17.1 µM
same,TGI,MDA-MB-231,5.11 µM
same,GI50,RPMI-8226,1.54 µM
same,TGI,RPMI-8226,5.42 µM
same,CC50,RPMI-8226,> 100 µM
same,GI50,SK-MEL-2,2.04 µM
same,TGI,SK-MEL-2,4.4 µM
same,CC50,SK-MEL-2,9.49 µM
same,GI50,EKVX,11 µM
same,TGI,EKVX,25.9 µM
same,CC50,EKVX,60.8 µM
same,GI50,SW-620,1.32 µM
same,TGI,SW-620,2.91 µM
same,CC50,SW-620,6.44 µM
same,GI50,CAKI-1,4.14 µM
same,TGI,CAKI-1,14.7 µM
same,CC50,CAKI-1,38.6 µM
same,GI50,HCC 2998,2.14 µM
same,TGI,HCC 2998,4.05 µM
same,CC50,HCC 2998,7.64 µM
same,GI50,CCRF-CEM,0.47 µM
same,TGI,CCRF-CEM,2.71 µM
same,CC50,CCRF-CEM,> 100 µM
same,GI50,HCT-116,1.12 µM
same,TGI,HCT-116,2.39 µM
same,CC50,HCT-116,5.1 µM
same,GI50,HCT-15,1.5 µM
same,TGI,HCT-15,3.83 µM
same,CC50,HCT-15,9.74 µM
same,GI50,ACHN,1.71 µM
same,TGI,ACHN,3.48 µM
same,CC50,ACHN,7.05 µM
same,GI50,HL-60(TB),1.39 µM
same,TGI,HL-60(TB),3.69 µM
same,CC50,HL-60(TB),9.82 µM
same,GI50,BT-549,1.79 µM
same,TGI,BT-549,3.47 µM
same,CC50,BT-549,6.73 µM
same,GI50,A498,7.69 µM
same,LC50 (concentration giving net 50% loss of initial cells),A498,45 µM
same,TGI,A498,20.3 µM
same,GI50,UACC-62,2.13 µM
same,TGI,UACC-62,7.06 µM
same,CC50,UACC-62,30.5 µM
same,GI50,RXF 393,2.05 µM
same,TGI,RXF 393,3.84 µM
same,CC50,RXF 393,7.22 µM
same,GI50,SNB-19,3.12 µM
same,TGI,SNB-19,12.2 µM
same,CC50,SNB-19,46.4 µM
